Assay results published in ChEMBL document CHEMBL4041465, “Synthesis, characterization and molecular docking studies of substituted 4-coumarinylpyrano[2,3-c]pyrazole derivatives as potent antibacterial and anti-inflammatory agents” (2017).
Converted amounts (≈) assume the structure as drawn.

Key:
[1] = system: Escherichia coli; test: Antibacterial activity against Escherichia coli MTCC 443 after 24 hrs by broth microdilution method; type: functional; settings: MTCC 443, 24 h
Outline: (§1)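 Broth tube dilution MIC in Brain Heart Infusion broth, triplicate per strain. Strains were subcultured at 35 °C for 48 h, then log-phase inoculum was grown from 3–5 colonies at 35 °C for 2–6 h and adjusted to 0.5 McFarland. […] serial dilutions were made over 10 tubes, with a media-plus-culture tube as negative control. Incubation was 24 h at 37 °C, and growth was read as turbidity.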

[2] = system: Pseudomonas aeruginosa; test: Antibacterial activity against Pseudomonas aeruginosa MTCC 25668 after 24 hrs by broth microdilution method; type: functional; settings: MTCC 25668, 24 h; outline: as §1
[3] = In vitro anti-inflammatory activity using hen egg assessed as inhibition of heat-induced egg albumin denaturation at 31.25 ug/ml incubated at 37 +/- 2 degC for 15 mins followed by incubation at 70 degC for 5 mins by UV spectrophotometric method relative to control; type: functional
Outline: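 The 5 mL mix held 0.2 mL fresh hen egg albumin, 2.8 mL PBS pH 6.4 and 2 mL test solution, with water in place of test solution as control. It was held 15 min at 37±2 °C, heated 5 min at 70 °C and cooled, then absorbance was read at 660 nm against a vehicle blank. % inhibition = 100×(Abs control − Abs sample)/Abs control.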

[4] = system: Staphylococcus aureus; test: Antibacterial activity against Staphylococcus aureus MTCC 12598 after 24 hrs by broth microdilution method; type: functional; settings: MTCC 12598, 24 h; outline: as §1
[5] = system: Enterococcus faecalis; test: Antibacterial activity against Enterococcus faecalis MTCC 35550 after 24 hrs by broth microdilution method; type: functional; settings: MTCC 35550, 24 h; outline: as §1
[6] = Potency index, ratio of compound effect to aceclofenac effect for in vitro anti-inflammatory activity using hen egg assessed as inhibition of heat-induced egg albumin denaturation

MIC [1]	MIC [2]	MIC [4]	MIC [5]	SMILES	inhibition [3]	Ratio [6]
6.25 µg/mL (≈ 17.2 µM)	12.5 µg/mL (≈ 34.3 µM)	6.25 µg/mL (≈ 17.2 µM)	12.5 µg/mL (≈ 34.3 µM)	Cc1n[nH]c(O)c1C(CC(=O)O)c1cc(=O)oc2c1ccc1ccccc12 (stereo unspecified)	39.8%	
12.5 µg/mL (≈ 37.4 µM)	12.5 µg/mL (≈ 37.4 µM)	6.25 µg/mL (≈ 18.7 µM)	12.5 µg/mL (≈ 37.4 µM)	Cc1ccc2oc(=O)cc(C3C(C#N)=C(N)Oc4[nH]nc(C)c43)c2c1 (stereo unspecified)	10.3%	
6.25 µg/mL (≈ 19 µM)	12.5 µg/mL (≈ 38.1 µM)	3.12 µg/mL (≈ 9.52 µM)	6.25 µg/mL (≈ 19 µM)	Cc1ccc2c(C(CC(=O)O)c3c(C)n[nH]c3O)cc(=O)oc2c1 (stereo unspecified)	40.6%	
6.25 µg/mL (≈ 15.6 µM)	50 µg/mL (≈ 124 µM)	3.12 µg/mL (≈ 7.78 µM)	6.25 µg/mL (≈ 15.6 µM)	CCOC(=O)C1=C(N)Oc2[nH]nc(C)c2C1c1cc(=O)oc2ccc(Cl)cc12 (stereo unspecified)	39.1%	
3.12 µg/mL (≈ 9.08 µM)	6.25 µg/mL (≈ 18.2 µM)	0.78 µg/mL (≈ 2.27 µM)	1.56 µg/mL (≈ 4.53 µM)	COc1ccc2oc(=O)cc(C(CC(=O)O)c3c(C)n[nH]c3O)c2c1 (stereo unspecified)	63.1%	10
0.78 µg/mL (≈ 2.33 µM)	3.12 µg/mL (≈ 9.35 µM)	6.25 µg/mL (≈ 18.7 µM)	12.5 µg/mL (≈ 37.4 µM)	Cc1ccc2c(C3C(C#N)=C(N)Oc4[nH]nc(C)c43)cc(=O)oc2c1 (stereo unspecified)	7.6%	
3.12 µg/mL (≈ 8.19 µM)	12.5 µg/mL (≈ 32.8 µM)	3.12 µg/mL (≈ 8.19 µM)	25 µg/mL (≈ 65.6 µM)	CCOC(=O)C1=C(N)Oc2[nH]nc(C)c2C1c1cc(=O)oc2cc(C)ccc12 (stereo unspecified)	28.7%	
3.12 µg/mL (≈ 10.1 µM)	12.5 µg/mL (≈ 40.3 µM)	6.25 µg/mL (≈ 20.1 µM)	12.5 µg/mL (≈ 40.3 µM)	Cc1ccc2oc(=O)cc(C3CC(=O)Oc4[nH]nc(C)c43)c2c1 (stereo unspecified)	16%	
12.5 µg/mL (≈ 32.8 µM)	6.25 µg/mL (≈ 16.4 µM)	3.12 µg/mL (≈ 8.19 µM)	6.25 µg/mL (≈ 16.4 µM)	CCOC(=O)C1=C(N)Oc2[nH]nc(C)c2C1c1cc(=O)oc2ccc(C)cc12 (stereo unspecified)	24.8%	
12.5 µg/mL (≈ 38.1 µM)	25 µg/mL (≈ 76.1 µM)	3.12 µg/mL (≈ 9.52 µM)	6.25 µg/mL (≈ 19 µM)	Cc1ccc2oc(=O)cc(C(CC(=O)O)c3c(C)n[nH]c3O)c2c1 (stereo unspecified)	37.4%	
25 µg/mL (≈ 71.7 µM)	50 µg/mL (≈ 143 µM)	1.56 µg/mL (≈ 4.47 µM)	6.25 µg/mL (≈ 17.9 µM)	Cc1n[nH]c(O)c1C(CC(=O)O)c1cc(=O)oc2ccc(Cl)cc12 (stereo unspecified)	42.6%	10
12.5 µg/mL (≈ 40.3 µM)	6.25 µg/mL (≈ 20.1 µM)	6.25 µg/mL (≈ 20.1 µM)	6.25 µg/mL (≈ 20.1 µM)	Cc1ccc2c(C3CC(=O)Oc4[nH]nc(C)c43)cc(=O)oc2c1 (stereo unspecified)	15.8%	

Second part, the compound before the results:

SMILES	MIC [1]	MIC [2]	MIC [4]	MIC [5]	inhibition [3]	Ratio [6]
COc1ccc2oc(=O)cc(C3CC(=O)Oc4[nH]nc(C)c43)c2c1 (stereo unspecified)	6.25 µg/mL (≈ 19.2 µM)	6.25 µg/mL (≈ 19.2 µM)	3.12 µg/mL (≈ 9.58 µM)	6.25 µg/mL (≈ 19.2 µM)	29.3%	
Cc1n[nH]c2c1C(c1cc(=O)oc3ccc(Cl)cc13)C(C#N)=C(N)O2 (stereo unspecified)	3.12 µg/mL (≈ 8.81 µM)	12.5 µg/mL (≈ 35.2 µM)	3.12 µg/mL (≈ 8.81 µM)	6.25 µg/mL (≈ 17.6 µM)	28%	
CCOC(=O)C1=C(N)Oc2[nH]nc(C)c2C1c1cc(=O)oc2ccc(OC)cc12 (stereo unspecified)	6.25 µg/mL (≈ 15.7 µM)	6.25 µg/mL (≈ 15.7 µM)	1.56 µg/mL (≈ 3.93 µM)	3.12 µg/mL (≈ 7.86 µM)	51.4%	10
O=C(O)c1cn(C2CC2)c2cc(N3CCNCC3)c(F)cc2c1=O [CIPROFLOXACIN]	3.12 µg/mL (≈ 9.43 µM)			6.25 µg/mL (≈ 18.9 µM)		
Cc1n[nH]c2c1C(c1cc(=O)oc3ccc(Cl)cc13)CC(=O)O2 (stereo unspecified)	6.25 µg/mL (≈ 18.9 µM)	12.5 µg/mL (≈ 37.8 µM)	6.25 µg/mL (≈ 18.9 µM)	12.5 µg/mL (≈ 37.8 µM)	3.27%	
COc1ccc2oc(=O)cc(C3C(C#N)=C(N)Oc4[nH]nc(C)c43)c2c1 (stereo unspecified)	6.25 µg/mL (≈ 17.8 µM)	1.56 µg/mL (≈ 4.45 µM)	3.12 µg/mL (≈ 8.92 µM)	12.5 µg/mL (≈ 35.7 µM)	19.1%	
Cc1n[nH]c2c1C(c1cc(=O)oc3c1ccc1ccccc13)CC(=O)O2 (stereo unspecified)	12.5 µg/mL (≈ 36.1 µM)	6.25 µg/mL (≈ 18 µM)	12.5 µg/mL (≈ 36.1 µM)	12.5 µg/mL (≈ 36.1 µM)	1.89%	
CCOC(=O)C1=C(N)Oc2[nH]nc(C)c2C1c1cc(=O)oc2c1ccc1ccccc12 (stereo unspecified)	6.25 µg/mL (≈ 15 µM)	6.25 µg/mL (≈ 15 µM)	3.12 µg/mL (≈ 7.49 µM)	12.5 µg/mL (≈ 29.9 µM)	37.6%	
O=C(O)COC(=O)Cc1ccccc1Nc1c(Cl)cccc1Cl					5.5%	
Cc1n[nH]c2c1C(c1cc(=O)oc3c1ccc1ccccc13)C(C#N)=C(N)O2 (stereo unspecified)	25 µg/mL (≈ 67.5 µM)	25 µg/mL (≈ 67.5 µM)	6.25 µg/mL (≈ 16.9 µM)	12.5 µg/mL (≈ 33.8 µM)	14.4%	
